Measurements taken from ChEMBL document CHEMBL2384906, “Biological activity, design, synthesis and structure activity relationship of some novel derivatives of curcumin containing sulfonamides” (Eur J Med Chem, 2013).
≈ marks a conversion by molar mass, not a printed value. Calls of active or inactive are those of the source. No cut-off for these calls is given here.

What was measured:
Escherichia coli [1] = assay: Antimicrobial activity against Escherichia coli ATCC 35218 assessed as diameter of inhibition zone at 20 uM after 24 hrs by Kirby -Baur disc diffusion method; type: functional; conditions: ATCC 35218, 24 h, read-out: DIZ
Summary of the method: (§1)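 Kirby-Bauer disc diffusion was used. Acetone stocks (160 µM) were serially doubled down to 80, 40 and 20 µM. 4 µL of each went onto 5 mm sterile paper discs, which were dried 30 min at 50 °C. Inoculum was 1.5 × 10⁸ CFU/mL diluted to 3 × 10² CFU/mL, and 50 µL was spread on Mueller-Hinton agar. After 24 h at 37 °C the inhibition-zone diameter was measured. Ciprofloxacin served as positive control.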

Aspergillus niger [2] = assay: Antifungal activity against Aspergillus niger MTCC 1108 after 48 hrs; type: functional
Aspergillus flavus [3] = assay: Antifungal activity against Aspergillus flavus MTCC 1021 assessed as zone of inhibition at 80 uM after 48 hrs by disc diffusion method; type: functional
Summary of the method: (§2)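 Spores from 4-day potato dextrose agar cultures, suspended in sterile water at 1.5 × 10⁵ CFU/mL. 0.2 mL was spread on potato dextrose agar. 5 mm filter-paper discs soaked with test compound were laid on the lawn. Incubation was 48 h at 28 °C, then the inhibition zone was measured in mm. Fluconazole was the positive control and acetone the negative control.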

Salmonella typhi [4] = assay: Antimicrobial activity against Salmonella typhi ATCC 23564 assessed as diameter of inhibition zone at 80 uM after 24 hrs by Kirby -Baur disc diffusion method; type: functional, Salmonella enterica subsp. enterica serovar Typhi; conditions: Salmonella enterica, ATCC 23564, 24 h; read-out: DIZ
QG-56 = assay: Cytotoxicity against human QG56 cells after 24 hrs by MTT assay; type: functional, cell-based
Summary of the method: (§3)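 The MTT assay seeded 5 × 10⁴ cells per well and grew them 24 h in RPMI 1640 with compound at 2.5–200 µM. Medium without cells was the blank and adriamycin the positive control. MTT was added for 4 h at 37 °C, formazan was solubilised, and absorbance was read at 570 nm. IC50 is the concentration that cuts viability 50% against untreated cells.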

Staphylococcus aureus [5] = assay: Antimicrobial activity against Staphylococcus aureus ATCC 11632 after 24 hrs by broth micro serial dilution method; type: functional; conditions: ATCC 11632, 24 h
Summary of the method: (§4)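 This was broth microdilution in autoclaved Mueller-Hinton broth. 150 µL of compound per well was serially diluted […], and 50 µL of test organism was added. Plates were incubated 24 h at 37 °C and optical density was read.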

Trichoderma viride [6] = assay: Antifungal activity against Trichoderma viride MTCC 1107 assessed as zone of inhibition at 80 uM after 48 hrs by disc diffusion method; type: functional; conditions: MTCC 1107, 48 h, read-out: IZ; summary of the method: as §2
Escherichia coli [7] = assay: Antimicrobial activity against Escherichia coli ATCC 35218 after 24 hrs by broth micro serial dilution method; type: functional; conditions: ATCC 35218, 24 h; summary of the method: as §4
Curvularia lunata [8] = assay: Antifungal activity against Curvularia lunata MTCC 581 assessed as zone of inhibition at 20 uM after 48 hrs by disc diffusion method; type: functional; conditions: MTCC 581, 48 h, read-out: IZ; summary of the method: as §2
Escherichia coli [9] = assay: Antimicrobial activity against Escherichia coli ATCC 35218 assessed as diameter of inhibition zone at 40 uM after 24 hrs by Kirby -Baur disc diffusion method; type: functional; conditions: ATCC 35218, 24 h, read-out: DIZ; summary of the method: as §1
Bacillus cereus [10] = assay: Antimicrobial activity against Bacillus cereus MTCC 7350 after 24 hrs by broth micro serial dilution method; type: functional; conditions: MTCC 7350, 24 h; summary of the method: as §4
Trichoderma viride [11] = assay: Antifungal activity against Trichoderma viride MTCC 1107 assessed as zone of inhibition at 20 uM after 48 hrs by disc diffusion method; type: functional; conditions: MTCC 1107, 48 h, read-out: IZ; summary of the method: as §2
Curvularia lunata [12] = assay: Antifungal activity against Curvularia lunata MTCC 581 after 48 hrs; type: functional; conditions: MTCC 581, 48 h
Bacillus cereus [13] = assay: Antimicrobial activity against Bacillus cereus MTCC 7350 assessed as diameter of inhibition zone at 20 uM after 24 hrs by Kirby -Baur disc diffusion method; type: functional; summary of the method: as §1
HeLa = assay: Cytotoxicity against human HeLa cells after 24 hrs by MTT assay; type: functional, cell-based; summary of the method: as §3
Bacillus cereus [14] = assay: Antimicrobial activity against Bacillus cereus MTCC 7350 assessed as diameter of inhibition zone at 40 uM after 24 hrs by Kirby -Baur disc diffusion method; type: functional; summary of the method: as §1
Aspergillus flavus [15] = assay: Antifungal activity against Aspergillus flavus MTCC 1021 after 48 hrs; type: functional
Staphylococcus aureus [16] = assay: Antimicrobial activity against Staphylococcus aureus ATCC 11632 assessed as diameter of inhibition zone at 20 uM after 24 hrs by Kirby -Baur disc diffusion method; type: functional; summary of the method: as §1
Trichoderma viride [17] = assay: Antifungal activity against Trichoderma viride MTCC 1107 after 48 hrs; type: functional; conditions: MTCC 1107, 48 h
HCT-116 = assay: Cytotoxicity against human HCT116 cells after 24 hrs by MTT assay; type: functional, cell-based; summary of the method: as §3
Staphylococcus aureus [18] = assay: Antimicrobial activity against Staphylococcus aureus ATCC 11632 assessed as diameter of inhibition zone at 40 uM after 24 hrs by Kirby -Baur disc diffusion method; type: functional; conditions: ATCC 11632, 24 h, read-out: DIZ; summary of the method: as §1
Salmonella typhi [19] = assay: Antimicrobial activity against Salmonella typhi ATCC 23564 assessed as diameter of inhibition zone at 20 uM after 24 hrs by Kirby -Baur disc diffusion method; type: functional; conditions: Salmonella enterica subsp. enterica serovar Typhi
Bacillus cereus [20] = assay: Antimicrobial activity against Bacillus cereus MTCC 7350 assessed as diameter of inhibition zone at 80 uM after 24 hrs by Kirby -Baur disc diffusion method; type: functional; conditions: MTCC 7350, 24 h, read-out: DIZ; summary of the method: as §1
Escherichia coli [21] = assay: Antimicrobial activity against Escherichia coli ATCC 35218 assessed as diameter of inhibition zone at 80 uM after 24 hrs by Kirby -Baur disc diffusion method; type: functional; conditions: ATCC 35218, 24 h, read-out: DIZ; summary of the method: as §1
Mus musculus = assay: Antiinflammatory activity in mouse assessed as inhibition of carrageenan-induced increase in paw volume at 200 mg/kg administered 1 hr prior to carrageenan challenge measured after 3 hrs relative to control; type: functional
Summary of the method: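 Mice were fasted 2 h and placed in groups of five. Controls received saline i.p. Phenylbutazone was given at 100 mg/kg i.p., curcumin at 200 mg/kg i.p., and derivatives at 200 mg/kg. After 1 h, 0.1 mL of 1% carrageenan in saline was injected subplantar into the right hind paw. Paw volume was followed by plethysmometer for 3 h, and % inhibition was calculated as (Vc − Vt)/Vc × 100.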

Staphylococcus aureus [22] = assay: Antimicrobial activity against Staphylococcus aureus ATCC 11632 assessed as diameter of inhibition zone at 80 uM after 24 hrs by Kirby -Baur disc diffusion method; type: functional; conditions: ATCC 11632, 24 h, read-out: DIZ; summary of the method: as §1
Salmonella typhi [23] = assay: Antimicrobial activity against Salmonella typhi ATCC 23564 after 24 hrs by broth micro serial dilution method; type: functional, Salmonella enterica subsp. enterica serovar Typhi; conditions: Salmonella enterica, ATCC 23564, 24 h
Trichoderma viride [24] = assay: Antifungal activity against Trichoderma viride MTCC 1107 assessed as zone of inhibition at 40 uM after 48 hrs by disc diffusion method; type: functional; conditions: MTCC 1107, 48 h, read-out: IZ; summary of the method: as §2
Pseudomonas aeruginosa [25] = assay: Antimicrobial activity against Pseudomonas aeruginosa ATCC 15499 assessed as diameter of inhibition zone at 80 uM after 24 hrs by Kirby -Baur disc diffusion method; type: functional; summary of the method: as §1
Pseudomonas aeruginosa [26] = assay: Antimicrobial activity against Pseudomonas aeruginosa ATCC 15499 after 24 hrs by broth micro serial dilution method; type: functional; conditions: ATCC 15499, 24 h; summary of the method: as §4
HepG2 = assay: Cytotoxicity against human HepG2 cells after 24 hrs by MTT assay; type: functional, cell-based; summary of the method: as §3
Aspergillus niger [27] = assay: Antifungal activity against Aspergillus niger MTCC 1108 assessed as zone of inhibition at 80 uM after 48 hrs by disc diffusion method; type: functional; summary of the method: as §2
Curvularia lunata [28] = assay: Antifungal activity against Curvularia lunata MTCC 581 assessed as zone of inhibition at 40 uM after 48 hrs by disc diffusion method; type: functional; conditions: MTCC 581, 48 h, read-out: IZ; summary of the method: as §2
Salmonella typhi [29] = assay: Antimicrobial activity against Salmonella typhi ATCC 23564 assessed as diameter of inhibition zone at 40 uM after 24 hrs by Kirby -Baur disc diffusion method; type: functional; conditions: Salmonella enterica subsp. enterica serovar Typhi
Curvularia lunata [30] = assay: Antifungal activity against Curvularia lunata MTCC 581 assessed as zone of inhibition at 80 uM after 48 hrs by disc diffusion method; type: functional; conditions: MTCC 581, 48 h, read-out: IZ; summary of the method: as §2

| SMILES | zone of inhibition at 20 µM (Escherichia coli [1]) | MIC (Aspergillus niger [2]) | inhibition zone (IZ) (Aspergillus flavus [3]) | zone of inhibition at 80 µM (Salmonella typhi [4]) | IC50 (QG-56) | MIC (Staphylococcus aureus [5]) | zone of inhibition at 80 µM (Trichoderma viride [6]) | MIC (Escherichia coli [7]) | zone of inhibition at 20 µM (Curvularia lunata [8]) | zone of inhibition at 40 µM (Escherichia coli [9]) | MIC (Bacillus cereus [10]) | zone of inhibition at 20 µM (Trichoderma viride [11]) | MIC (Curvularia lunata [12]) | diameter of the inhibition zone (DIZ) (Bacillus cereus [13]) | IC50 (HeLa) | diameter of the inhibition zone (DIZ) (Bacillus cereus [14]) | MIC (Aspergillus flavus [15]) | diameter of the inhibition zone (DIZ) (Staphylococcus aureus [16]) | MIC (Trichoderma viride [17]) | IC50 (HCT-116) | also measured |
| --- | --- | --- | --- | --- | --- | --- | --- | --- | --- | --- | --- | --- | --- | --- | --- | --- | --- | --- | --- | --- | --- |
| COc1cc(/C=C/c2nn(-c3ccccc3)c(/C=C/c3ccc(O)c(OC)c3)c2/N=N/c2ccc(S(=O)(=O)Nc3nc(C)cc(C)n3)cc2)ccc1O | 9 mm | inactive | inactive | 9 mm | 100 µM | > 80 µM | 22 mm | > 80 µM | 18 mm | 11 mm | > 80 µM | 18 mm | 20 µM (≈ 14.6 µg/mL) | inactive | 50 µM | inactive | inactive | inactive | 20 µM (≈ 14.6 µg/mL) | Not Active | zone of inhibition at 40 µM (Staphylococcus aureus [18]): 8 mm; diameter of the inhibition zone (DIZ) (Salmonella typhi [19]): inactive; zone of inhibition at 80 µM (Bacillus cereus [20]): 9 mm; zone of inhibition at 80 µM (Escherichia coli [21]): 12 mm; inhibition in vivo at 200 mg/kg (Mus musculus): 37%; zone of inhibition at 80 µM (Staphylococcus aureus [22]): 9 mm; MIC (Salmonella typhi [23]): > 80 µM; zone of inhibition at 40 µM (Trichoderma viride [24]): 19 mm; diameter of the inhibition zone (DIZ) (Pseudomonas aeruginosa [25]): inactive; MIC (Pseudomonas aeruginosa [26]): > 80 µM; IC50 (HepG2): > 100 µM; inhibition zone (IZ) (Aspergillus niger [27]): inactive; zone of inhibition at 40 µM (Curvularia lunata [28]): 19 mm; diameter of the inhibition zone (DIZ) (Salmonella typhi [29]): inactive; zone of inhibition at 80 µM (Curvularia lunata [30]): 22 mm |
| COc1ccc(NS(=O)(=O)c2ccc(/N=N/c3c(/C=C/c4ccc(O)c(OC)c4)nn(-c4ccccc4)c3/C=C/c3ccc(O)c(OC)c3)cc2)nn1 | 8 mm | inactive | inactive | 10 mm | 100 µM | > 80 µM | 19 mm | > 80 µM | 12 mm | 9 mm | > 80 µM | 12 mm | 20 µM (≈ 14.6 µg/mL) | inactive | 50 µM | inactive | inactive | inactive | 40 µM (≈ 29.3 µg/mL) | Not Active | zone of inhibition at 40 µM (Staphylococcus aureus [18]): 7 mm; diameter of the inhibition zone (DIZ) (Salmonella typhi [19]): inactive; zone of inhibition at 80 µM (Bacillus cereus [20]): 9 mm; zone of inhibition at 80 µM (Escherichia coli [21]): 11 mm; inhibition in vivo at 200 mg/kg (Mus musculus): 45.1%; zone of inhibition at 80 µM (Staphylococcus aureus [22]): 9 mm; MIC (Salmonella typhi [23]): > 80 µM; zone of inhibition at 40 µM (Trichoderma viride [24]): 16 mm; diameter of the inhibition zone (DIZ) (Pseudomonas aeruginosa [25]): inactive; MIC (Pseudomonas aeruginosa [26]): > 80 µM; IC50 (HepG2): > 100 µM; inhibition zone (IZ) (Aspergillus niger [27]): inactive; zone of inhibition at 40 µM (Curvularia lunata [28]): 16 mm; diameter of the inhibition zone (DIZ) (Salmonella typhi [29]): inactive; zone of inhibition at 80 µM (Curvularia lunata [30]): 19 mm |
